Measurements from ChEMBL document CHEMBL1146535, “New manzamine alkaloids with activity against infectious and tropical parasitic diseases from an Indonesian sponge” (J Nat Prod, 2003).
In brackets after ≈: the same amount, converted by molar mass. Activity calls are given as the source filed them. No cut-off for these calls is given here.

Tests used:
Plasmodium falciparum [1] = assay: Antimalarial activity against Plasmodium falciparum D6; type: functional, organism-based
Plasmodium falciparum [2] = assay: Antimalarial activity against chloroquine-resistant Plasmodium falciparum W2; type: functional, organism-based
Leishmania donovani = assay: Antileishmanial activity against Leishmania donovani promastigotes expressing luciferase; type: functional, organism-based
Outline: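 Transgenic L. donovani promastigote line stably expressing luciferase used as the test organism. Pentamidine and amphotericin B run alongside as reference antileishmanials.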

Vero = assay: Cytotoxicity against african green monkey Vero cells; type: cell-based; conditions: chlorocebus sabaeus
[3] = tested on: Mycobacterium tuberculosis; assay: Antimycobacterial activity against Mycobacterium tuberculosis H37Rv; type: functional
[4] = tested on: Human immunodeficiency virus 1; assay: Antiviral activity against HIV1 in human PBM cells; type: functional, organism-based; conditions: Human immunodeficiency virus 1, PBMC
[5] = Cytotoxicity against human […] cells; type: functional, cell-based
HT-29 = assay: Cytotoxicity against human HT-29 cells; type: functional, cell-based
[6] = Cytotoxicity against human H116 cells; type: functional, cell-based
[7] = Cytotoxicity against mouse MS1 cells; type: cell-based; conditions: MS-1

Row | Compound | Activity (Plasmodium falciparum [1]) | Activity (Plasmodium falciparum [2]) | Activity (Leishmania donovani) | Activity (Vero) | MIC [3] | other results
1 | O=C1[C@@H]2CCCCCCN2[C@@H]2[C@]13CN1CCCC/C=C\CC[C@]2(O)C=C(c2nccc4c2[nH]c2ccc(O)cc24)[C@@H]3CC1 | inactive | inactive | inactive | Non-toxic |  | 
2 | O=C1NCCc2c1[nH]c1ccccc21 | inactive | inactive | inactive | Non-toxic |  | 
3 | O=C1CCCN2[C@@H]3[C@@]45CN6CCCC/C=C\CC[C@]3(C=C(c3nccc7c3[nH]c3ccccc37)[C@@H]4CC6)O[C@@]2(CC1)C5 | inactive | inactive | inactive | Non-toxic | 128 µg/mL (≈ 227 µM) | 
4 | Oc1cccc2c1[nH]c1c(C3=C[C@@]4(O)CC/C=C\CCCCN5CC[C@@H]3[C@]3(CC6/C=C\CCCCN6[C@H]34)C5)nccc12 (stereo not given in full) |  |  |  | 1100 ng/mL | 0.91 µg/mL (≈ 1.61 µM) | EC50 [4]: 4200 nM
5 | O[C@]12C=C(c3nccc4c3[nH]c3ccccc34)C3CCN(CCCC/C=C\CC1)C[C@@]31C[C@]34CC[C@H](CCCN3[C@H]12)O4 (stereo not given in full) [6-Deoxymanzamine X] |  |  |  | 4760 ng/mL | 1.77 µg/mL (≈ 3.13 µM) | IC50 (Plasmodium falciparum [1]): 1.3 µg/mL (≈ 2.3 µM); IC50 (Plasmodium falciparum [2]): 1.4 µg/mL (≈ 2.48 µM); IC50 (Leishmania donovani): 3.2 µg/mL (≈ 5.67 µM); IC90 (Leishmania donovani): 7.5 µg/mL (≈ 13.3 µM); IC50 [5]: 1 µg/mL (≈ 1.77 µM); IC50 (HT-29): 0.5 µg/mL (≈ 0.885 µM); IC50 [6]: 0.5 µg/mL (≈ 0.885 µM); IC50 [7]: 1 µg/mL (≈ 1.77 µM); EC50 [4]: 1600 nM
6 | C1=C(c2nccc3c2[nH]c2ccccc23)[C@@H]2CCN3CCCC/C=C\CC[C@]14O[C@@]15/C=C\CCCCN1[C@@H]4[C@]2(C3)C5 [12,34-OXAMANZAMINE A] |  | inactive |  | Non-toxic |  | 
7 | O[C@@H]1CCCN2[C@@H](CC1)C[C@]13CN4CCCC/C=C\CC[C@](O)(C=C(c5nccc6c5[nH]c5ccccc56)[C@@H]1CC4)[C@H]23 [32,33-DIHYDRO-31-HYDROXYMANZAMINE A] | inactive | inactive | inactive | Non-toxic |  | 
8 | O=C(c1c[nH]cn1)c1nccc2c1[nH]c1ccccc12 [DES-N-METHYLXESTOMANZAMINE A] | inactive | inactive |  | Non-toxic |  | IC50 (Leishmania donovani): 35 µg/mL (≈ 133 µM); IC90 (Leishmania donovani): > 50 µg/mL
9 | OC1=C[C@@]2(O)CC/C=C\CCCCN3CC[C@@H]1[C@]1(C[C@@H]4/C=C\CCCCN4[C@H]12)C3 [IRCINOL A] |  |  |  |  |  | IC50 (Leishmania donovani): 0.9 µg/mL (≈ 2.26 µM); IC90 (Leishmania donovani): 1.7 µg/mL (≈ 4.27 µM)
10 | O[C@]12C=C(c3nccc4c3[nH]c3ccccc34)[C@@H]3CCN(CCCC/C=C\CC1)C[C@@]31C[C@@H]3/C=C\CCCCN3[C@H]12 [MANZAMINE A] |  |  |  | 1200 ng/mL | 1.53 µg/mL (≈ 2.79 µM) | EC50 [4]: 590 nM
11 | O=C1CCCN2[C@@H](CC1)C[C@]13CN4CCCC/C=C\CC[C@](O)(C=C(c5nccc6c5[nH]c5ccccc56)C1CC4)[C@H]23 (stereo not given in full) [MANZAMINE E] |  |  |  | Non-toxic | 3.76 µg/mL (≈ 6.66 µM) | 
12 | O=C1CCCN2[C@@H](CC1)C[C@]13CN4CCCC/C=C\CC[C@](O)(C=C(c5nccc6c5[nH]c5c(O)cccc56)C1CC4)[C@H]23 (stereo not given in full) [MANZAMINE F] |  |  |  | Non-toxic | 2.56 µg/mL (≈ 4.41 µM) | 
13 | Oc1ccc2[nH]c3c(C4=C[C@@]5(O)CC/C=C\CCCCN6CC[C@@H]4[C@@]4(C6)C[C@@]67CC[C@@H](CCCN6[C@H]45)O7)nccc3c2c1 [MANZAMINE X] |  |  |  | Non-toxic |  | IC50 (Plasmodium falciparum [1]): 0.95 µg/mL (≈ 1.64 µM); IC50 (Plasmodium falciparum [2]): 2 µg/mL (≈ 3.44 µM); IC50 (Leishmania donovani): 5.7 µg/mL (≈ 9.81 µM); IC90 (Leishmania donovani): 11 µg/mL (≈ 18.9 µM); IC50 [5]: 5.1 µg/mL (≈ 8.78 µM); IC50 (HT-29): 0.5 µg/mL (≈ 0.861 µM); IC50 [6]: 5.1 µg/mL (≈ 8.78 µM); IC50 [7]: 5.1 µg/mL (≈ 8.78 µM)
14 | c1ccc2c(c1)[nH]c1cnccc12 [NORHARMANE] | inactive | inactive | inactive | Non-toxic |  | 
